From ChEMBL document CHEMBL1932987, “Straightforward palladium-mediated synthesis and biological evaluation of benzo[j]phenanthridine-7,12-diones as anti-tuberculosis agents” (Eur J Med Chem, 2012)
≈ marks a conversion by molar mass, not a printed value. Calls of active or inactive are those of the source. No cut-off for these calls is given here.

Legend:
[1] = Selectivity index, ratio of IC50 for human HepG2/C3A cells to MIC50 for Mycobacterium tuberculosis H37Rv; assay type: functional
Procedure, shortened: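 Selectivity index is the IC50 from the C3A neutral red uptake assay divided by the MIC50 against luminescent M.tb. H37Rv.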

[2] = Cytotoxicity against human HepG2/C3A cells after 24 hrs by neutral red uptake assay; assay type: cell-based
Procedure, shortened: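 C3A hepatocytes in DMEM + 10% FCS, 40,000 per well, recovered at 37 °C, 5% CO2. Exposed 24 h to final 10, 3, 1, 0.3, 0.1 µM from 1 mM DMSO stocks. Neutral red added for 3 h, extracted with ethanol/acetic acid, OD read at 530 nm with 620 nm reference. IC50 = 50% neutral red uptake.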

[3] = tested on: Salmonella typhimurium; test: Genotoxicity in Salmonella Typhimurium expressing episomal lux operon assessed as concentration required to cause toxicity in presence of S9 fraction; assay type: organism-based; details: salmonella enterica subsp. enterica serovar typhimurium
Procedure, shortened: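 VITOTOX with genetically engineered Salmonella typhimurium strains, with or without S9 from aroclor-treated rat liver. Genotoxicity reported by a luxCDABE reporter under the RecN promoter. Tested at 10, 1 and 0.1 µM; lowest concentration showing cytotoxicity recorded.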

[4] = tested on: Mycobacterium tuberculosis; test: Antimycobacterial activity against Mycobacterium tuberculosis H37Rv expressing pSMT1 after 1 to 7 days by BACTEC 460-TB assay; assay type: functional
Procedure, shortened: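 Radiometric BACTEC 460-TB culture of M.tb. H37Rv in 7H9-based medium. Pre-culture grown to GI 300, then inoculated into a fresh vial with serial compound dilutions made at 40x final concentration from 1 mM DMSO stocks. GI (14C-palmitate to 14CO2) read daily against untreated inocula diluted 100-fold at inoculation. MIC99 taken as 99% inhibition. Each measurement done at least twice.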

[5] = tested on: Mycobacterium tuberculosis; test: Antimycobacterial activity against Mycobacterium tuberculosis H37Rv expressing pSMT1 after 1 to 7 days by luminescent assay; assay type: functional
Procedure, shortened: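 Luminescent M.tb. H37Rv carrying pSMT1 (luxAB, hsp60 promoter) in 7H9 + 10% FCS. Bacteria filtered, recovered 1 h at 37 °C, 5% CO2, added at 50,000 RLU/ml. Serial dilutions from 1 mM DMSO stocks, triplicate wells. Luminometry after 1, 3 and 7 days; MIC50 = 50% growth reduction.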

[6] = tested on: Mycobacterium tuberculosis; test: Antimycobacterial activity against Mycobacterium tuberculosis H37Rv infected in mouse J774 cells assessed as reduction of parasite growth at 1 uM after 1 day by luminescence assay; assay type: functional; design: scale not given: the % may be the effect or the level left
Procedure, shortened: (§1)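 Murine J774 macrophages, 100,000 per well, recovered overnight, then infected with luminescent M.tb. H37Rv (10^4 CFU, MOI 0.1) in DMEM with penicillin and Fungizone. Cells treated with compound at final 10, 3, 1, 0.3, 0.1 µM. Monolayers lysed after 1, 3 or 7 days; intracellular bacteria read by luminometry of lysate. Triplicate cultures, mean RLU.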

[7] = tested on: Mycobacterium tuberculosis; test: Antimycobacterial activity against Mycobacterium tuberculosis H37Rv infected in mouse J774 cells assessed as reduction of parasite growth at 0.3 uM after 7 days by luminescence assay; assay type: functional, organism-based; procedure, shortened: as §1
[8] = Induction of DNA fragmentation in human HepG2/C3A cells at 0.3 uM after 24 hrs by alkaline comet assay (reference value: 3.69%); assay type: toxicity, cell-based
Procedure, shortened: (§2)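 Alkaline comet assay on C3A cells, 100,000 per well, pre-incubated 24 h with compound at 3, 1, 0.3 or 0.1 µM. Cells embedded in agarose on slides, lysed 1 h, electrophoresed 20 min at 300 mA, neutralized, stained with gel red. % tail DNA measured by fluorescence microscopy; compared with negative control by Mann-Whitney U test.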

[9] = Cytotoxicity against mouse J774 cells assessed as viability at 1 uM after 7 days by neutral red uptake assay; assay type: cell-based; details: read-out: Activity
Procedure, shortened: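 Uninfected J774 macrophages exposed to compound in parallel with the infection assay; viability read by neutral red uptake over the same exposure period.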

[10] = Induction of DNA fragmentation in human HepG2/C3A cells at 0.1 uM after 24 hrs by alkaline comet assay (reference value: 3.69%); assay type: toxicity, cell-based; procedure, shortened: as §2
[11] = tested on: Mycobacterium tuberculosis; test: Antimycobacterial activity against Mycobacterium tuberculosis H37Rv infected in mouse J774 cells assessed as reduction of parasite growth at 1 uM after 7 days by luminescence assay; assay type: functional; design: scale not given: the % may be the effect or the level left; procedure, shortened: as §1
[12] = Induction of DNA fragmentation in human HepG2/C3A cells at 1 uM after 24 hrs by alkaline comet assay (reference value: 3.69%); assay type: toxicity, cell-based; procedure, shortened: as §2
[13] = Induction of DNA fragmentation in human HepG2/C3A cells at 3 uM after 24 hrs by alkaline comet assay (reference value: 3.69%); assay type: toxicity, cell-based; procedure, shortened: as §2
[14] = tested on: Mycobacterium tuberculosis; test: Antimycobacterial activity against Mycobacterium tuberculosis H37Rv infected in mouse J774 cells assessed as reduction of parasite growth at 1 uM after 3 days by luminescence assay; assay type: functional; design: scale not given: the % may be the effect or the level left; procedure, shortened: as §1

Structure (SMILES) | Selectivity Index [1] | IC50 [2] [µM] | Activity [3] [µM] | MIC99 [4] [µM] | MIC50 [5] [µM] | Activity [6] [%] | Activity [7] | Activity [8] [%] | viability at 168 h, 1 µM [9] [%] | Activity [10] [%] | Activity [11] [%] | Activity [12] [%] | Activity [13] [%] | Activity [14] [%]
Cc1cccc2c3c(cnc12)C(=O)c1ccccc1C3=O | 1.08 | 3.96 | 10 | 4.3 (≈ 1.18 µg/mL) | 3.68 (≈ 1.01 µg/mL) | – | – | – | – | – | – | – | – | –
Cc1ccc2ncc3c(c2c1)C(=O)c1ccccc1C3=O | 1.69 | 1.48 | 10 | 1.53 (≈ 0.418 µg/mL) | 0.88 (≈ 0.24 µg/mL) | – | – | – | – | – | – | – | – | –
O=C1c2ccccc2C(=O)c2c1cnc1ccccc21 | 1.26 | 1.51 | 1 | 1.9 (≈ 0.493 µg/mL) | 1.2 (≈ 0.311 µg/mL) | – | – | – | – | – | – | – | – | –
Cc1ccc2c3c(cnc2c1)C(=O)c1ccccc1C3=O | 15.29 | 3.21 | 10 | 0.64 (≈ 0.175 µg/mL) | 0.21 (≈ 0.0574 µg/mL) | 47.6 | inactive | 2.52 | 92.9 | 3.47 | 83.5 | 2.15 | 3.31 | 74.2
COc1ccc2ncc3c(c2c1)C(=O)c1ccccc1C3=O | 2.22 | 0.95 | 10 | – | 0.43 (≈ 0.124 µg/mL) | – | – | – | – | – | – | – | – | –
COc1cccc2c3c(cnc12)C(=O)c1ccccc1C3=O | 1.45 | 2.4 | 10 | 2.74 (≈ 0.793 µg/mL) | 1.66 (≈ 0.48 µg/mL) | – | – | – | – | – | – | – | – | –
O=C1c2ccccc2C(=O)c2c1cnc1ccc(Cl)cc21 | 1.5 | 1.56 | 1 | 1.35 (≈ 0.397 µg/mL) | 1.03 (≈ 0.303 µg/mL) | – | – | – | – | – | – | – | – | –
O=C1c2ccccc2C(=O)c2c1cnc1ccc(F)cc21 | 1.46 | 1.09 | 1 | 1.38 (≈ 0.383 µg/mL) | 0.74 (≈ 0.205 µg/mL) | – | – | – | – | – | – | – | – | –
NNC(=O)c1ccncc1 [ISONIAZID] | – | – | – | – | 0.54 (≈ 0.0741 µg/mL) | – | – | – | – | – | – | – | – | –
